Assay results taken from ChEMBL document CHEMBL1154290, “Synthesis and in vitro autoradiographic evaluation of a novel high-affinity radioiodinated ligand for imaging brain cannabinoid subtype-1 receptors” (Bioorg Med Chem Lett, 2009).

Columns and labels:
[1] = molecular target: Alpha-1B adrenergic receptor (Homo sapiens) (UniProt P35368); experiment: Displacement of [3H]Prazosin from alpha-1B adrenergic receptor at 10 uM by scintillation counting; details: tested as the 125I-labelled form
Method in brief: (§1)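 Receptor-panel selectivity screen: test ligand at a single 10 μM concentration. Each site is assayed by inhibition of binding of its radioligand, read out as percent inhibition (n = 4).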

[2] = molecular target: Alpha-2A adrenergic receptor (Homo sapiens) (UniProt P08913); experiment: Displacement of [3H]Clonidine from alpha-2A adrenergic receptor at 10 uM by scintillation counting; details: tested as the 125I-labelled form; method in brief: as §1
[3] = molecular target: Alpha-2B adrenergic receptor (Homo sapiens) (UniProt P18089); experiment: Displacement of [3H]Clonidine from alpha-2B adrenergic receptor at 10 uM by scintillation counting; details: tested as the 125I-labelled form; method in brief: as §1
[4] = molecular target: Beta-1 adrenergic receptor (Homo sapiens) (UniProt P08588); experiment: Displacement of [125I]Iodopindolol from beta-1 adrenergic receptor at 10 uM by scintillation counting; details: tested as the 125I-labelled form
[5] = molecular target: Beta-2 adrenergic receptor (Homo sapiens) (UniProt P07550); experiment: Displacement of [125I]Iodopindolol from beta2 adrenergic receptor at 10 uM by scintillation counting; details: tested as the 125I-labelled form
[6] = molecular target: Beta-3 adrenergic receptor (Homo sapiens) (UniProt P13945); experiment: Displacement of [125I]Iodopindolol from beta3 adrenergic receptor at 10 uM by scintillation counting; details: tested as the 125I-labelled form
[7] = molecular target: D(1A) dopamine receptor (Homo sapiens) (UniProt P21728); experiment: Displacement of [3H]SCH233930 from dopamine D 1 ( receptor) at 10 uM by scintillation counting; details: tested as the 125I-labelled form; method in brief: as §1
[8] = molecular target: D(2) dopamine receptor (Homo sapiens) (UniProt P14416); experiment: Displacement of [3H]N-methylspiperone from dopamine D 2( receptor) at 10 uM by scintillation counting; details: tested as the 125I-labelled form; method in brief: as §1
[9] = molecular target: D(3) dopamine receptor (Homo sapiens) (UniProt P35462); experiment: Displacement of [3H]N-methylspiperone from dopamine D 3 ( receptor) at 10 uM by scintillation counting; details: tested as the 125I-labelled form; method in brief: as §1
[10] = molecular target: D(4) dopamine receptor (Homo sapiens) (UniProt P21917); experiment: Displacement of [3H]N-methylspiperone from dopamine D 4 ( receptor) at 10 uM by scintillation counting; details: tested as the 125I-labelled form; method in brief: as §1
[11] = molecular target: Delta-type opioid receptor (Homo sapiens) (UniProt P41143); experiment: Displacement of [3H]DADLE from delta opioid receptor at 10 uM by scintillation counting; details: tested as the 125I-labelled form; method in brief: as §1
[12] = molecular target: Histamine H1 receptor (Homo sapiens) (UniProt P35367); experiment: Displacement of [3H]Pyrilamine from histamine H1 (receptor) at 10 uM by scintillation counting; details: tested as the 125I-labelled form; method in brief: as §1
[13] = molecular target: Histamine H2 receptor (Homo sapiens) (UniProt P25021); experiment: Displacement of [3H]Pyrilamine from histamine H2 (receptor) at 10 uM by scintillation counting; details: tested as the 125I-labelled form; method in brief: as §1
[14] = molecular target: Histamine H3 receptor (Homo sapiens) (UniProt Q9Y5N1); experiment: Displacement of [3H]alpha-methylhistamine from histamine H3 (receptor) at 10 uM by scintillation counting; details: tested as the 125I-labelled form; method in brief: as §1
[15] = molecular target: Histamine H4 receptor (Homo sapiens) (UniProt Q9H3N8); experiment: Displacement of [3H]Histamine from histamine H4 (receptor) at 10 uM by scintillation counting; details: tested as the 125I-labelled form; method in brief: as §1
[16] = molecular target: Muscarinic acetylcholine receptor M1 (Homo sapiens) (UniProt P11229); experiment: Displacement of [3H]QNB from Muscarinic acetylcholine receptor M1 at 10 uM by scintillation counting; details: tested as the 125I-labelled form; method in brief: as §1
[17] = molecular target: Muscarinic acetylcholine receptor M2 (Homo sapiens) (UniProt P08172); experiment: Displacement of [3H]QNB from Muscarinic acetylcholine receptor M2 at 10 uM by scintillation counting; details: tested as the 125I-labelled form; method in brief: as §1
[18] = molecular target: Muscarinic acetylcholine receptor M3 (Homo sapiens) (UniProt P20309); experiment: Displacement of [3H]QNB from Muscarinic acetylcholine receptor M3 at 10 uM by scintillation counting; details: tested as the 125I-labelled form; method in brief: as §1
[19] = molecular target: Muscarinic acetylcholine receptor M4 (Homo sapiens) (UniProt P08173); experiment: Displacement of [3H]QNB from Muscarinic acetylcholine receptor M4 at 10 uM by scintillation counting; details: tested as the 125I-labelled form; method in brief: as §1
[20] = molecular target: Muscarinic acetylcholine receptor M5 (Homo sapiens) (UniProt P08912); experiment: Displacement of [3H]QNB from Muscarinic acetylcholine receptor M5 at 10 uM by scintillation counting; details: tested as the 125I-labelled form; method in brief: as §1
[21] = molecular target: Sodium-dependent noradrenaline transporter (Homo sapiens) (UniProt P23975); experiment: Displacement of [3H]Nisoxetine from NET at 10 uM by scintillation counting; details: tested as the 125I-labelled form; method in brief: as §1
[22] = molecular target: Sodium-dependent serotonin transporter (Homo sapiens) (UniProt P31645); experiment: Displacement of [3H]Citalopram from SERT at 10 uM by scintillation counting; details: tested as the 125I-labelled form; method in brief: as §1
[23] = molecular target: Sigma non-opioid intracellular receptor 1 (Homo sapiens) (UniProt Q99720); experiment: Displacement of [3H]Pentazocine from sigma1 opioid receptor at 10 uM by scintillation counting; details: tested as the 125I-labelled form; method in brief: as §1
[24] = Displacement of [3H]DTG from […] opioid receptor at 10 uM by scintillation counting; details: tested as the 125I-labelled form; method in brief: as §1
[25] = molecular target: Vasopressin V1a receptor (Homo sapiens) (UniProt P37288); experiment: Displacement of [3H]vasopressin from vasopressin1A receptor at 10 uM by scintillation counting; details: tested as the 125I-labelled form; method in brief: as §1
[26] = molecular target: Vasopressin V1b receptor (Homo sapiens) (UniProt P47901); experiment: Displacement of [3H]vasopressin from vasopressin1B receptor at 10 uM by scintillation counting; details: tested as the 125I-labelled form; method in brief: as §1
[27] = molecular target: Vasopressin V2 receptor (Homo sapiens) (UniProt P30518); experiment: Displacement of [3H]vasopressin from vasopressin2 receptor at 10 uM by scintillation counting; details: tested as the 125I-labelled form; method in brief: as §1
[28] = molecular target: 5-hydroxytryptamine receptor 1B (Homo sapiens) (UniProt P28222); experiment: Displacement [3H]GR127543 from 5HT1B (receptor) at 10 uM by scintillation counting; details: tested as the 125I-labelled form; method in brief: as §1
[29] = molecular target: 5-hydroxytryptamine receptor 2C (Homo sapiens) (UniProt P28335); experiment: Inhibition of radioligand binding to 5HT1C (receptor) at 10 uM; details: tested as the 125I-labelled form; method in brief: as §1
[30] = molecular target: 5-hydroxytryptamine receptor 1D (Homo sapiens) (UniProt P28221); experiment: Displacement [3H]GR127543 from 5HT1D (receptor) at 10 uM by scintillation counting; details: tested as the 125I-labelled form; method in brief: as §1
[31] = molecular target: 5-hydroxytryptamine receptor 1E (Homo sapiens) (UniProt P28566); experiment: Displacement of [3H]5-HT from 5HT1E (receptor) at 10 uM by scintillation counting; details: tested as the 125I-labelled form; method in brief: as §1
[32] = molecular target: 5-hydroxytryptamine receptor 2A (Homo sapiens) (UniProt P28223); experiment: Displacement of [3H]Ketanserin from 5HT2A (receptor) at 10 uM by scintillation counting; details: tested as the 125I-labelled form; method in brief: as §1
[33] = molecular target: 5-hydroxytryptamine receptor 2B (Homo sapiens) (UniProt P41595); experiment: Displacement of [3H]LSD from 5HT2B (receptor) at 10 uM by scintillation counting; details: tested as the 125I-labelled form; method in brief: as §1
[34] = molecular target: 5-hydroxytryptamine receptor 2C (Homo sapiens) (UniProt P28335); experiment: Displacement of [3H]Mesulergine from 5HT2C (receptor) at 10 uM by scintillation counting; details: tested as the 125I-labelled form; method in brief: as §1
[35] = molecular target: 5-hydroxytryptamine receptor 3A (Homo sapiens) (UniProt P46098); experiment: Displacement of [3H]LY278584 from 5HT3 (receptor) at 10 uM by scintillation counting; details: tested as the 125I-labelled form; method in brief: as §1
[36] = molecular target: 5-hydroxytryptamine receptor 5A (Homo sapiens) (UniProt P47898); experiment: Displacement of [3H]LSD from 5HT5A (receptor) at 10 uM by scintillation counting; details: tested as the 125I-labelled form; method in brief: as §1
[37] = molecular target: 5-hydroxytryptamine receptor 6 (Homo sapiens) (UniProt P50406); experiment: Displacement of [3H]LSD from 5HT6 (receptor) at 10 uM by scintillation counting; details: tested as the 125I-labelled form; method in brief: as §1
[38] = molecular target: 5-hydroxytryptamine receptor 7 (Homo sapiens) (UniProt P34969); experiment: Displacement of [3H]LSD from 5HT7 (receptor) at 10 uM by scintillation counting; details: tested as the 125I-labelled form; method in brief: as §1
[39] = molecular target: Alpha-1A adrenergic receptor (Homo sapiens) (UniProt P35348); experiment: Displacement of [3H]Prazosin from alpha-1A adrenergic receptor at 10 uM by scintillation counting; details: tested as the 125I-labelled form; method in brief: as §1
Cannabinoid receptor 1 = Cannabinoid receptor 1 (Homo sapiens, UniProt P21554)
Cannabinoid receptor 2 = Cannabinoid receptor 2 (Homo sapiens, UniProt P34972); experiment: Displacement of [3H]CP-55940 from CB2 receptor by scintillation counting
Method in brief: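 CB2 affinity given as Ki from radioligand displacement, reported as mean ± SD of three determinations.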

[40] = molecular target: 5-hydroxytryptamine receptor 1A (Homo sapiens, UniProt P08908); experiment: Displacement of [3H]8OH-DPAT from 5HT1A receptor at 10 uM by scintillation counting
[41] = molecular target: Alpha-2C adrenergic receptor (Homo sapiens, UniProt P18825); experiment: Displacement of [125I]Iodoclonidine from alpha-2C adrenergic receptor at 10 uM by scintillation counting
[42] = molecular target: Kappa-type opioid receptor (Homo sapiens, UniProt P41145); experiment: Displacement of [3H]U69593 from kappa opioid receptor at 10 uM by scintillation counting
Mu-type opioid receptor = Mu-type opioid receptor (Homo sapiens, UniProt P35372); experiment: Displacement of [3H]DAMGO from mu opioid at 10 uM by scintillation counting
Translocator protein = Translocator protein (Homo sapiens, UniProt P30536); experiment: Displacement of [3H]PK11195 from TSPO at 10 uM by scintillation counting
Sequence of Translocator protein (P30536 whole entry): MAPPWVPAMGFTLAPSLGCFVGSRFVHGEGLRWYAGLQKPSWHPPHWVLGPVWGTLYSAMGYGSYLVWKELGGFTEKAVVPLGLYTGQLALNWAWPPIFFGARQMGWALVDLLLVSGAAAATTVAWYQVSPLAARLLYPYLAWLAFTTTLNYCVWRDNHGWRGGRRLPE

Sequence of 5-hydroxytryptamine receptor 2C (Homo sapiens) (P28335 whole entry): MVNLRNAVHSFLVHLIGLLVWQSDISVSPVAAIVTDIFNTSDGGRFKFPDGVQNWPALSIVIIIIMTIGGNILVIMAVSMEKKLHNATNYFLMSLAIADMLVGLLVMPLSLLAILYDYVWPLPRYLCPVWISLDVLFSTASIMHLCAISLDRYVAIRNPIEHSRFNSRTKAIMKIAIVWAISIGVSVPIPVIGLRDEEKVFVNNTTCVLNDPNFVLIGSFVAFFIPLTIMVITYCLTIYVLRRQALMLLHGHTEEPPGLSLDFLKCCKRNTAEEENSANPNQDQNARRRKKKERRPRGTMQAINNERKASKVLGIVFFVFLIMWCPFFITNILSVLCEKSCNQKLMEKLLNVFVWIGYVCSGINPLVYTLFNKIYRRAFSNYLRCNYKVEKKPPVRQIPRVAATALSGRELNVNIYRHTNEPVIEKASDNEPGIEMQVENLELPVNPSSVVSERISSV
Sequence of D(2) dopamine receptor (Homo sapiens) (P14416 whole entry): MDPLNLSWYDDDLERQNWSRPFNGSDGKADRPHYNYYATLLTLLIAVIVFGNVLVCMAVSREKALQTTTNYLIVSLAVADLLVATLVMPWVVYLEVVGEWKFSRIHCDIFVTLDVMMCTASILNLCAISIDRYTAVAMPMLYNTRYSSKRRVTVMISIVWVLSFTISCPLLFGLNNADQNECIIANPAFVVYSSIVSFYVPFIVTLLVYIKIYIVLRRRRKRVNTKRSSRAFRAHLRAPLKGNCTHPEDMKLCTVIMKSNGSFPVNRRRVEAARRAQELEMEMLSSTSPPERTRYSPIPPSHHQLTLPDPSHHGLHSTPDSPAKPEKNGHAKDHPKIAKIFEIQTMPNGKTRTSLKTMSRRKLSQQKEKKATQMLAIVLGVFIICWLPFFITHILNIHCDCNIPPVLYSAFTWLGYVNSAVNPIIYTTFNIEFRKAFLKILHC
Sequence of D(1A) dopamine receptor (Homo sapiens) (P21728 whole entry): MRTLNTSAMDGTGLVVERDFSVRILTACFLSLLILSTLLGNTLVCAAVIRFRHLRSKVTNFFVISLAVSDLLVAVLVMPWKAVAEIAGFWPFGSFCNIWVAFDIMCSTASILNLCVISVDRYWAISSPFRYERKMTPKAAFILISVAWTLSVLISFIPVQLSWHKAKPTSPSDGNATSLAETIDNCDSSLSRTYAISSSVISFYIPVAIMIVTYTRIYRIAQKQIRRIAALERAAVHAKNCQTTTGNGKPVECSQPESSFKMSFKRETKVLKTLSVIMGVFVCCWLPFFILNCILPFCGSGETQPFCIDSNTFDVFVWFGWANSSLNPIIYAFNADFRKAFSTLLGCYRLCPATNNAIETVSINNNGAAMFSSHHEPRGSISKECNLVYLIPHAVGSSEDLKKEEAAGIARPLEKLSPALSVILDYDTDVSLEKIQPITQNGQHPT
Sequence of Mu-type opioid receptor (P35372 whole entry): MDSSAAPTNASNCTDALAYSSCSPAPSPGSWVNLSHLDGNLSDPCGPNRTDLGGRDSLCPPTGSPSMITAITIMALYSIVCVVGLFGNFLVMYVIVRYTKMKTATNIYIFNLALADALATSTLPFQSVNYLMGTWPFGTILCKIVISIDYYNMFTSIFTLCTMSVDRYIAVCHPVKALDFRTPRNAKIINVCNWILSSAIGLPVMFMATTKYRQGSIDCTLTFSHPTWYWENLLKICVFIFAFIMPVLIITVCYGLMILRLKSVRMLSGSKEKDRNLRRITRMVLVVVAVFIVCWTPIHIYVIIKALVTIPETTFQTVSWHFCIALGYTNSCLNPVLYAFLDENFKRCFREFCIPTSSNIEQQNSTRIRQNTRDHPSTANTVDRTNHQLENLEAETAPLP
Sequence of 5-hydroxytryptamine receptor 1B (Homo sapiens) (P28222 whole entry): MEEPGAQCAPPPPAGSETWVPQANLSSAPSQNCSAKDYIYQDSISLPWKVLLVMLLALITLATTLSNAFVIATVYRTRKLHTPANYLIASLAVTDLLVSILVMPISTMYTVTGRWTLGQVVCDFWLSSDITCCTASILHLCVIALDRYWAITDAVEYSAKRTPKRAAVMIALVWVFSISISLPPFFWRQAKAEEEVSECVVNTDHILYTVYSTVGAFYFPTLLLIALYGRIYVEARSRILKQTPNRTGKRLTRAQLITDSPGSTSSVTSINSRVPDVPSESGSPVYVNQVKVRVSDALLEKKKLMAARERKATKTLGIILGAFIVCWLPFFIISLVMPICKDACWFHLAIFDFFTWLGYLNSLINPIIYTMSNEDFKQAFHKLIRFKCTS
Sequence of Muscarinic acetylcholine receptor M4 (Homo sapiens) (P08173 whole entry): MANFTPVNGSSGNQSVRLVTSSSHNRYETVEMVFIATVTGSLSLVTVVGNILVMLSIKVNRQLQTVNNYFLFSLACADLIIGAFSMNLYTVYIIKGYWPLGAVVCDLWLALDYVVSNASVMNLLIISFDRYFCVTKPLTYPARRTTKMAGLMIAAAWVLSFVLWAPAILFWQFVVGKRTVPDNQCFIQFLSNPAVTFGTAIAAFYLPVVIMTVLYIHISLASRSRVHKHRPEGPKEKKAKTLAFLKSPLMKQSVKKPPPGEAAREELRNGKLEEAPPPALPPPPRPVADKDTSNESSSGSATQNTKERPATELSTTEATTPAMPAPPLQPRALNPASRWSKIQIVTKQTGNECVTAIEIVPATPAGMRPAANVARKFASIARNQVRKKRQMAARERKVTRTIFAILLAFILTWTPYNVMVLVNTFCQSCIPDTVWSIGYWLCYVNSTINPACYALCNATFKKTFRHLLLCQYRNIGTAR
Sequence of Sodium-dependent serotonin transporter (Homo sapiens) (P31645 whole entry, looked up): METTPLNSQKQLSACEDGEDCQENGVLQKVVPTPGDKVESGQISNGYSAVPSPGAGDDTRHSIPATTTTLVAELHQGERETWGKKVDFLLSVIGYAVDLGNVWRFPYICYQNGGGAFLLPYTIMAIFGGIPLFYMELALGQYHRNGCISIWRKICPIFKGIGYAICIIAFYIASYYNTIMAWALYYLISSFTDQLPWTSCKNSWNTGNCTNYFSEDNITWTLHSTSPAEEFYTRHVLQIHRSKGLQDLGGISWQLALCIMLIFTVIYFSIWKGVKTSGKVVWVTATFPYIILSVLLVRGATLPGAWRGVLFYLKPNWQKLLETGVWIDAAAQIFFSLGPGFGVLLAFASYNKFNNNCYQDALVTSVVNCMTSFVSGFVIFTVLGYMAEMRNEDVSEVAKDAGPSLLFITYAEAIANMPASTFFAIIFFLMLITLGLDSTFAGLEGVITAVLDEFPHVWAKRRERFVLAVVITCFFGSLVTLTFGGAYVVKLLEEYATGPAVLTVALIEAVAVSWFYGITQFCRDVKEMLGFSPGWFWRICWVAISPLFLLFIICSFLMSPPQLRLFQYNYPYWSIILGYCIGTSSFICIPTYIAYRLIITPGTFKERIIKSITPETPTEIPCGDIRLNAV
Sequence of 5-hydroxytryptamine receptor 2A (Homo sapiens) (P28223 whole entry): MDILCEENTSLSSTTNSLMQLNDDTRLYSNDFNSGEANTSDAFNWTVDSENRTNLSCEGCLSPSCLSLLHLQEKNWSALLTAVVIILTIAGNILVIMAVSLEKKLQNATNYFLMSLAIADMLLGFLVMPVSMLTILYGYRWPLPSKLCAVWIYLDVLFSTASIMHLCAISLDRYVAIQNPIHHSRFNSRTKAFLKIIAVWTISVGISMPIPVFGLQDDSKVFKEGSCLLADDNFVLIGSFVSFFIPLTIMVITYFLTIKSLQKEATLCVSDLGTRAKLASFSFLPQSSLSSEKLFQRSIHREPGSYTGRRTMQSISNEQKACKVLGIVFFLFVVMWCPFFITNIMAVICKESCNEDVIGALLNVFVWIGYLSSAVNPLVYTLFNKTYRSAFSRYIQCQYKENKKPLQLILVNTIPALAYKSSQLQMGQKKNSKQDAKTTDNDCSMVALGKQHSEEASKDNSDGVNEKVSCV
Sequence of Histamine H3 receptor (Homo sapiens) (Q9Y5N1 whole entry): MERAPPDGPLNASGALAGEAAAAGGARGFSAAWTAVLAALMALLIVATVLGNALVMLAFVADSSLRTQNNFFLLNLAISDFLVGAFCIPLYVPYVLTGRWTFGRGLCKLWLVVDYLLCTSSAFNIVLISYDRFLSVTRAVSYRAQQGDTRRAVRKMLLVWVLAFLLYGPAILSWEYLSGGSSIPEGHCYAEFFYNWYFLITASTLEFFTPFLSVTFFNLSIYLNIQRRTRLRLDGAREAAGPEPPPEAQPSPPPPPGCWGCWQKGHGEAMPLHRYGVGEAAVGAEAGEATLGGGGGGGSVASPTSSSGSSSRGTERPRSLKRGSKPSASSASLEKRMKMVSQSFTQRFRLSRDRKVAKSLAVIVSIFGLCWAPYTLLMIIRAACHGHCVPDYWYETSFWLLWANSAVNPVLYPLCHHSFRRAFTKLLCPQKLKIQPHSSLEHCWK
Sequence of Histamine H1 receptor (Homo sapiens) (P35367 whole entry): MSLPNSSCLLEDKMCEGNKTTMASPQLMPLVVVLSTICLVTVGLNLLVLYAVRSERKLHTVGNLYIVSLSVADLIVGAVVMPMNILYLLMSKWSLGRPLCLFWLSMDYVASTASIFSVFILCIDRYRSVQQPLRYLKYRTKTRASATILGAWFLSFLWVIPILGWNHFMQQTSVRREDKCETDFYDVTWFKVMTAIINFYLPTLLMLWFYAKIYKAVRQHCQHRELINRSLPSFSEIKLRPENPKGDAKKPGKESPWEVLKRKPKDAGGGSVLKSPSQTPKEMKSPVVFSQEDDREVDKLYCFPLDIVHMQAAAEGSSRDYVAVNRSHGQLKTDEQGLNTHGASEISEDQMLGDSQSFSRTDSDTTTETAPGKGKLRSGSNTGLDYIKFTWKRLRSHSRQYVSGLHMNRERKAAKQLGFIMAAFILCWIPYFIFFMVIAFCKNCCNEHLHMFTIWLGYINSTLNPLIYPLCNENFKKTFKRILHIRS

COc1ccc(-c2c(C#N)c(C(=O)NN3CCCCC3)nn2-c2ccccc2I)cc1
inhibition [1]: < 50%
inhibition [2]: < 50%
inhibition [3]: < 50%
inhibition [4]: < 50%
inhibition [5]: < 50%
inhibition [6]: < 50%
inhibition [7]: < 50%
inhibition [8]: < 50%
inhibition [9]: < 50%
inhibition [10]: < 50%
inhibition [11]: < 50%
inhibition [12]: < 50%
inhibition [13]: < 50%
inhibition [14]: < 50%
inhibition [15]: < 50%
inhibition [16]: < 50%
inhibition [17]: < 50%
inhibition [18]: < 50%
inhibition [19]: < 50%
inhibition [20]: < 50%
inhibition [21]: < 50%
inhibition [22]: < 50%
inhibition [23]: < 50%
inhibition [24]: < 50%
inhibition [25]: < 50%
inhibition [26]: < 50%
inhibition [27]: < 50%
inhibition [28]: < 50%
inhibition [29]: < 50%
inhibition [30]: < 50%
inhibition [31]: < 50%
inhibition [32]: < 50%
inhibition [33]: < 50%
inhibition [34]: < 50%
inhibition [35]: < 50%
inhibition [36]: < 50%
inhibition [37]: < 50%
inhibition [38]: < 50%
inhibition [39]: < 50%

COc1ccc(-c2c(C#N)c(C(=O)NN3CCCCC3)nn2-c2ccccc2[125I])cc1
Ki (Cannabinoid receptor 1): 3.4 nM
Ki (Cannabinoid receptor 2): 548 nM
Ki [40]: 93.5 nM
Ki [41]: > 10000 nM
Ki [42]: 1480 nM
Ki (Mu-type opioid receptor): 1500 nM
Ki (Translocator protein): 3170 nM
